Test results as given in ChEMBL document CHEMBL1131295, “Design of peptidomimetics that inhibit the association of phosphatidylinositol 3-kinase with platelet-derived growth factor-beta receptor and possess cellular activity” (J Med Chem, 1998).
Where a SMILES comes first, the peptide text is derived from it. [ ]: non-standard residue; d: D form. F2Pmp = N[C@@H](Cc1ccc(C(F)(F)P(=O)(O)O)cc1)C(=O)O; Pmp = N[C@@H](Cc1ccc(CP(=O)(O)O)cc1)C(=O)O; pY = N[C@@H](Cc1ccc(OP(=O)(O)O)cc1)C(=O)O; Nle = CCCC[C@H](N)C(=O)O

Tests used:
[1] = Binding affinity against p85 C-terminal SH2 domain to platelet-derived growth factor receptor beta using [35S]GST as radioligand
Outline: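 Recombinant [35S]-labelled GST-p85 C-terminal SH2 fusion (E. coli, IPTG 1 mM, trans-35S label) binding to bead-bound Sf9-expressed PDGF-β receptor tyrosine kinase domain, prephosphorylated with 1 mM ATP, 10 mM MnCl2, 5 mM MgCl2.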

[2] = target: Proto-oncogene tyrosine-protein kinase Src (Homo sapiens, UniProt P12931); assay: Affinity for SH2 domain of src in Sf9 insect cells
[3] = target: Tyrosine-protein kinase ABL1 (Homo sapiens) (UniProt P00519); assay: Affinity for SH2 domain of abl expressed in Sf9 insect cells; conditions: concentration not given here
Chain of Tyrosine-protein kinase ABL1 (Homo sapiens) (P00519 whole entry, the tested form may be a part): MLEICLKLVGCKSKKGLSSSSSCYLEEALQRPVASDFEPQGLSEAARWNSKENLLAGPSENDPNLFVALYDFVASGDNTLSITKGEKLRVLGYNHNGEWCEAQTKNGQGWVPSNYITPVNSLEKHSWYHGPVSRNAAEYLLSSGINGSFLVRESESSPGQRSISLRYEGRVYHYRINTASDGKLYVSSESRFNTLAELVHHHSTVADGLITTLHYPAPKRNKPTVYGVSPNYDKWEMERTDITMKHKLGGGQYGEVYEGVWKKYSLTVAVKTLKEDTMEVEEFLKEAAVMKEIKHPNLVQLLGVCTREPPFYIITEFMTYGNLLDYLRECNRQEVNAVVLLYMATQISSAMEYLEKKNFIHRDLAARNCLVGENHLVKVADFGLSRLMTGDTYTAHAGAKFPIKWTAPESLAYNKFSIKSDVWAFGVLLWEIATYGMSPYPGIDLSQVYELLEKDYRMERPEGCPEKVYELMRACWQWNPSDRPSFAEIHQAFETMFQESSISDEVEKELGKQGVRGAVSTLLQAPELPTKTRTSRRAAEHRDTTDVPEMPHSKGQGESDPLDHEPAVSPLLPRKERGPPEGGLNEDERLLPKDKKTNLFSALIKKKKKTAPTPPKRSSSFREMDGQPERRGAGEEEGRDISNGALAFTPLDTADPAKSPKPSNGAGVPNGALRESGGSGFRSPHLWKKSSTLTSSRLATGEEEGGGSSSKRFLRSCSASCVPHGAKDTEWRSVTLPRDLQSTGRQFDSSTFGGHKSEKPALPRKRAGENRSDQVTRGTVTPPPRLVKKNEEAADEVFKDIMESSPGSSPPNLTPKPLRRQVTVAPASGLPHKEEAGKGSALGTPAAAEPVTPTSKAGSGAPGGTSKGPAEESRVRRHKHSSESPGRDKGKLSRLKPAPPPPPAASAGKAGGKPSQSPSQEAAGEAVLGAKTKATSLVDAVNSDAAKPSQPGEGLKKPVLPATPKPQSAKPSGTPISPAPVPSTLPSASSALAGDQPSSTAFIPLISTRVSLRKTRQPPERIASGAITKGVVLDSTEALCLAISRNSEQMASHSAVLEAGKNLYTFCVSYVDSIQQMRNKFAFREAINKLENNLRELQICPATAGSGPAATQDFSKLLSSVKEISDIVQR

Chain of Proto-oncogene tyrosine-protein kinase Src (P12931 2-536 limits assumed): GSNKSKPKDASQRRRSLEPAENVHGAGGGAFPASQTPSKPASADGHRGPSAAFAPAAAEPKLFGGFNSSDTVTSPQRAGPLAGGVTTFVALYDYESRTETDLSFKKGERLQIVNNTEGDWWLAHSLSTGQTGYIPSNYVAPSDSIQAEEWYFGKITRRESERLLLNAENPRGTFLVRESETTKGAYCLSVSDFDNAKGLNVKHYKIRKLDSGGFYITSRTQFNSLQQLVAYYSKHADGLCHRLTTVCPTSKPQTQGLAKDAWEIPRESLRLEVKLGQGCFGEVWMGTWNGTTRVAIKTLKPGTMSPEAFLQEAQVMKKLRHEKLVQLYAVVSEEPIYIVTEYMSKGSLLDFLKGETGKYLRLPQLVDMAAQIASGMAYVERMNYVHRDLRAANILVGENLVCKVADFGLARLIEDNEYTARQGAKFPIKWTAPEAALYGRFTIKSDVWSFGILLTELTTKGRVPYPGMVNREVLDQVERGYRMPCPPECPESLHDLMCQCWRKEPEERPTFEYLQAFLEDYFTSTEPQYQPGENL

Question: Which IC50 [1] does the source give for `CCCCN(CCCC)C(=O)[C@H](C)NC(=O)[C@@H](NC(=O)[C@H](Cc1ccc(OP(=O)(O)O)cc1)NC(C)=O)C(C)C` here?
Answer: Its IC50 is 5700 nM.

Question: With `CCCCCCN(CCCCCC)C(=O)[C@@H](C)NC(=O)[C@@H](NC(=O)[C@H](Cc1ccc(OP(=O)(O)O)cc1)NC(C)=O)C(C)C` as the compound, how does the IC50 [1] read?
Answer: The IC50 was 76 nM.

Question: With `CSCC[C@H](NC(=O)[C@@H]1CCCN1C(=O)[C@@H](NC(=O)[C@@H](N)Cc1ccc(OP(=O)(O)O)cc1)C(C)C)C(=O)O` (H-[pY]VPM-OH) as the compound, how does the IC50 [1] read?
Answer: Its IC50 is 6850 nM.

Question: Which IC50 [1] does the source give for `CCCCN(CCCC)C(=O)[C@@H](C)NC(=O)[C@@H](NC(=O)[C@H](Cc1ccc(OP(=O)(O)O)cc1)NC(C)=O)C(C)C` here?
Answer: Its IC50 is 478 nM.

Question: With `CSCC[C@H](NC(=O)[C@H](CC(=O)O)NC(=O)[C@H](CCSC)NC(=O)[C@@H](N)Cc1ccc(OP(=O)(O)O)cc1)C(=O)N[C@@H](CO)C(=O)O` (H-[pY]MDMS-OH) as the compound, how does the IC50 [1] read?
Answer: The IC50 was 520 nM.

Question: For `CCCCCN(CCCCC)C(=O)[C@H](C)NC(=O)[C@@H](NC(=O)[C@H](Cc1ccc(OP(=O)(O)O)cc1)NC(C)=O)C(C)C`, which IC50 [1] is on record?
Answer: The IC50 was 3320 nM.

Question: With `CCCC[C@H](NC(=O)[C@@H]1CCCN1C(=O)[C@@H](NC(=O)[C@@H](N)Cc1ccc(OP(=O)(O)O)cc1)C(C)C)C(=O)N[C@@H](CC(C)C)C(=O)O` (H-[pY]VP[Nle]L-OH) as the compound, how does the IC50 [1] read?
Answer: Its IC50 is 1360 nM.

Question: And the IC50 [2]?
Answer: The IC50 was > 10 µM.

Question: Which IC50 [1] does the source give for `CCCCCN(CCCCC)C(=O)[C@H](C)NC(=O)[C@@H](NC(=O)[C@H](Cc1ccc(C(F)(F)P(=O)(O)O)cc1)NC(C)=O)C(C)C` here?
Answer: Its IC50 is 372 nM.

Question: For `CCCCCCN(CCCCCC)C(=O)[C@H](C)NC(=O)[C@@H](NC(=O)[C@H](Cc1ccc(OP(=O)(O)O)cc1)NC(C)=O)C(C)C`, which IC50 [1] is on record?
Answer: The IC50 was 2500 nM.

Question: For `CSCC[C@H](NC(=O)[C@@H]1CCCN1C(=O)[C@@H](NC(=O)[C@H](Cc1ccc(OP(=O)(O)O)cc1)NC(C)=O)C(C)C)C(=O)N[C@@H](CC(C)C)C(N)=O` (Ac-[pY]VPML-NH2), which IC50 [1] is on record?
Answer: Its IC50 is 160 nM.

Question: For `CC(=O)N[C@@H](Cc1ccc(OP(=O)(O)O)cc1)C(=O)N[C@H](C(=O)N[C@@H](C)C(=O)NCCc1ccccc1)C(C)C`, which IC50 [1] is on record?
Answer: The IC50 was > 100000 nM.

Question: With `CC(=O)N[C@@H](Cc1ccc(OP(=O)(O)O)cc1)C(=O)N[C@H](C(=O)N[C@H](C)C(=O)NCCc1ccccc1)C(C)C` as the compound, how does the IC50 [1] read?
Answer: The IC50 was 37600 nM.

Question: With `CSCC[C@H](NC(=O)[C@@H]1CCCN1C(=O)[C@@H](NC(=O)[C@H](Cc1ccc(OP(=O)(O)O)cc1)NC(C)=O)C(C)C)C(N)=O` (Ac-[pY]VPM-NH2) as the compound, how does the IC50 [1] read?
Answer: Its IC50 is 264 nM.

Question: Which IC50 [1] does the source give for `CSCC[C@H](NC(=O)[C@@H]1CCCN1C(=O)[C@@H](NC(=O)[C@@H](N)Cc1ccc(C(F)(F)P(=O)(O)O)cc1)C(C)C)C(=O)N[C@@H](CC(C)C)C(=O)O` (H-[F2Pmp]VPML-OH) here?
Answer: The IC50 was 945 nM.

Question: Which IC50 [1] does the source give for `CCCCCCN(CCCCCC)C(=O)[C@H](C)NC(=O)[C@@H](NC(=O)[C@H](Cc1ccc(C(F)(F)P(=O)(O)O)cc1)NC(C)=O)C(C)C` here?
Answer: Its IC50 is 446 nM.

Question: For `CCCCCN(CCCCC)C(=O)[C@@H](C)NC(=O)[C@@H](NC(=O)[C@H](Cc1ccc(OP(=O)(O)O)cc1)NC(C)=O)C(C)C`, which IC50 [1] is on record?
Answer: The IC50 was 220 nM.

Question: Which IC50 [1] does the source give for `CSCC[C@H](NC(=O)[C@@H]1CCCN1C(=O)[C@@H](NC(=O)[C@@H](N)Cc1ccc(OP(=O)(O)O)cc1)C(C)C)C(N)=O` (H-[pY]VPM-NH2) here?
Answer: Its IC50 is 485 nM.

Question: Which IC50 [1] does the source give for `CCCCCNC(=O)C(C)NC(=O)[C@@H](NC(=O)[C@H](Cc1ccc(OP(=O)(O)O)cc1)NC(C)=O)C(C)C` (single isomer, unassigned) here?
Answer: The IC50 was 4560 nM.

Question: For `CSCC[C@H](NC(=O)[C@@H]1CCCN1C(=O)[C@@H](NC(=O)[C@@H](N)Cc1ccc(CP(=O)(O)O)cc1)C(C)C)C(=O)N[C@@H](CC(C)C)C(=O)O` (H-[Pmp]VPML-OH), which IC50 [1] is on record?
Answer: Its IC50 is 8700 nM.

Question: With `CSCC[C@H](NC(=O)[C@@H]1CCCN1C(=O)[C@@H](NC(=O)[C@@H](N)Cc1ccc(OP(=O)(O)O)cc1)C(C)C)C(=O)N[C@@H](CC(C)C)C(=O)O` (H-[pY]VPML-OH) as the compound, how does the IC50 [1] read?
Answer: Its IC50 is 445 nM.

Question: What about the inhibition [3] of the same compound?
Answer: Its inhibition is 60%.

Question: And the IC50 [2]?
Answer: Its IC50 is 12.7 µM.

Question: For `CCCCN(CC(N)=O)C(=O)[C@@H](C)NC(=O)[C@@H](NC(=O)[C@H](Cc1ccc(OP(=O)(O)O)cc1)NC(C)=O)C(C)C`, which IC50 [1] is on record?
Answer: The IC50 was 2500 nM.

Question: For `CCCCCNC(=O)[C@H](C)NC(=O)[C@@H](NC(=O)[C@H](Cc1ccc(OP(=O)(O)O)cc1)NC(C)=O)C(C)C`, which IC50 [1] is on record?
Answer: The IC50 was 16100 nM.

Question: With `CCCCCCCCN(CCCCCCCC)C(=O)[C@H](C)NC(=O)[C@@H](NC(=O)[C@H](Cc1ccc(OP(=O)(O)O)cc1)NC(C)=O)C(C)C` as the compound, how does the IC50 [1] read?
Answer: The IC50 was 3470 nM.

Question: Which IC50 [1] does the source give for `CSCC[C@H](NC(=O)[C@@H]1CCCN1C(=O)[C@@H](NC(=O)[C@@H](N)Cc1ccc(OP(=O)(O)O)cc1)C(C)C)C(=O)N[C@@H](CC(C)C)C(N)=O` (H-[pY]VPML-NH2) here?
Answer: Its IC50 is 400 nM.

Question: For `CSCC[C@H](NC(=O)[C@@H]1CCCN1C(=O)[C@@H](NC(=O)[C@H](Cc1ccc(OP(=O)(O)O)cc1)NC(C)=O)C(C)C)C(=O)N[C@@H](CC(C)C)C(=O)O` (Ac-[pY]VPML-OH), which IC50 [1] is on record?
Answer: Its IC50 is 180 nM.

Question: And the IC50 [2]?
Answer: Its IC50 is 5.9 µM.

Question: For `CC(=O)N[C@@H](Cc1ccc(OP(=O)(O)O)cc1)C(=O)N[C@H](C(=O)N[C@@H](C)C(=O)NCCC1CCCCC1)C(C)C`, which IC50 [1] is on record?
Answer: The IC50 was > 100000 nM.

Question: Which IC50 [1] does the source give for `CSCC[C@H](NC(=O)[C@@H]1CCCN1C(=O)[C@@H](NC(=O)[C@H](Cc1ccc(C(F)(F)P(=O)(O)O)cc1)NC(C)=O)C(C)C)C(N)=O` (Ac-[F2Pmp]VPM-NH2) here?
Answer: Its IC50 is 1450 nM.

Question: Which IC50 [1] does the source give for `CC(=O)N[C@@H](Cc1ccc(OP(=O)(O)O)cc1)C(=O)N[C@H](C(=O)N[C@H](C)C(=O)NCCC1CCCCC1)C(C)C` here?
Answer: Its IC50 is 19000 nM.
